aDG glyco act = activators of alpha-DG glycosylation, primary screen, uHTS, Pro5-aDG cells, AlphaScreen; alpha-DG glycosylation AlphaScreen (IIH6); 0% Pro5, 100% B10-LARGE cell signal; activation, % at 10 µM; 0.22% of 360,000 active; AID 624168, 2012;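 active = activation of at least 8% versus controls, or a plate z-score of at least 8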;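 also: Pro5 are CHO cells carrying HIG-tagged alpha-DG that lacks glycosylation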
Glyco luc inh = increase of ERlucT glycosylation luciferase signal, primary screen, N-linked glycosylation inhibitor project, D54 ERlucT cells, luminescence, set 2; D54 ERlucT glycosylation luciferase reporter, 24 h; percent of 100 nM tunicamycin response; reporter increase, % at 12.5 µM; 0.23% of 360,000 active;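 active = mean luciferase reporter signal, scaled so untreated is 0 and the glycosylation-blocking control 100, at or above a set limit in every replicate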;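 also: luciferase carries N-glycosylation sites so blocking glycosylation raises the light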
MsrA inh = bovine MsrA enzyme inhibitors, primary screen, biochemical, absorbance, HTS | Methionine sulfoxide reductase A (Bos taurus) | purified bovine MsrA, absorbance read-out | inhibition, % at 15.5 µM | 0.75% of 360,000 active | AID 651718, 2012
Vif imaging = HIV Vif self-association inhibitors, primary screen, imaging, HEK293T, single point | HEK293T cells, Vif self-association by quenched fluorescence, 24 h | inhibition, % at 7.49 µM | 0.35% of 340,000 active; in the data active = inhibition above about 50%, passing the limit was not always enough
MsrA act = bovine MsrA enzyme activators, primary screen, biochemical, absorbance, HTS. purified bovine MsrA, absorbance read-out. activation, % at 10.6 µM. 0.3% of 360,000 active. AID 602163, 2012; in the data active = activation above about 7.5%
UCH37 inh = inhibitors of human UCH37 deubiquitinase, primary screen, biochemical, Ub-AMC cleavage, fluorescence. Ubiquitin carboxyl-terminal hydrolase isozyme L5 (Homo sapiens), Q9Y5K5. purified proteasome/UCH37. inhibition, % (no concentration beside the values). 0.33% of 330,000 active. AID 588478, 2011;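 active = mean inhibition over replicate wells above about 20%, limit read from the data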
Target sequence (Q9Y5K5 whole entry, looked up): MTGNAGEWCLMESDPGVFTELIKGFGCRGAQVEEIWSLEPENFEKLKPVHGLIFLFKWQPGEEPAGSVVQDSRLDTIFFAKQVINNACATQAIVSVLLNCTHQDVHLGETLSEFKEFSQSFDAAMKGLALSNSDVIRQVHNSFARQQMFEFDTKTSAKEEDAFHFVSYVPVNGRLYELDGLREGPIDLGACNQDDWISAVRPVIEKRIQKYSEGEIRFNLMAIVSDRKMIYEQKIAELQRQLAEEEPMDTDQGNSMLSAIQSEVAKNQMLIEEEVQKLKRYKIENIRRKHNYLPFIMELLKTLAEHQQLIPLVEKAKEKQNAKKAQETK
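Material: human UCH37 enzyme supplied as purified proteasome complex. Measure: % inhibition of Ub-AMC cleavage fluorescence. Medium: pH 7.4 Tris-HCl (50 mM) with ovalbumin, ATP-MgCl2, DTT. Times: 30 min preincubation with enzyme, 25 min cleavage at room temperature. Detection: AMC fluorescence intensity at 355/460 nm.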
MsrA inh confirm = bovine MsrA inhibitors, retest, confirmation, biochemical, absorbance, HTS | shares compounds with MsrA inh | purified bovine MsrA, absorbance read-out | inhibition, % at 15.5 µM | 41% of 2,300 active | AID 651822, 2012;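 also: coupled to thioredoxin reductase with NADPH and selenocystamine and DMSO as substrate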
A number is an active result; 0 = inactive; - = no result shown. A selection: hits, their analogues and other compounds. The true share with any hit is near 1.9%. Rule as the data show it, unless noted: active = inhibition above about 4.5%; inactive = the rest.

SMILES	aDG glyco act	Glyco luc inh	MsrA inh	Vif imaging	MsrA act	UCH37 inh	MsrA inh confirm
O=C(NCc1ccccc1)/C(=C\c1ccc(O)cc1)NC(=O)c1ccco1	0	0	4.8	0	0	0	0
CNc1nc(NN=Cc2cc([N+](=O)[O-])ccc2F)nc(Nc2ccccc2)n1	-	-	-	-	-	0	-
O=C(N/N=C/c1ccco1)/C(=C/c1cccc([N+](=O)[O-])c1)NC(=O)c1ccccc1	0	0	5.4	0	0	-	0
O=[N+]([O-])c1ccc(Cl)c(C=Nn2c(-c3cccnc3)n[nH]c2=S)c1	-	-	-	-	-	0	-
CC(=O)Nc1ccc(NC(=O)CC(C)=NNC(=O)C(=O)Nc2ccc(C)c(Cl)c2)cc1	-	-	-	-	-	0	-
Cc1cc(C(=O)N/N=C/c2c(C)n(C)c3ccccc23)n[nH]1	0	0	6.9	0	0	-	0
CC(=NNC(=O)c1ccccc1)c1cccc(Br)c1	-	-	-	-	-	0	-
CN(C)CCNc1c(N)c(=O)oc2ccccc12	0	0	0	0	0	0	-
CO[C@H]1C=CO[C@@]2(C)Oc3c(C)c(O)c4c(O)c(c(C=NN5CCN(C)CC5)c(O)c4c3C2=O)NC(=O)C(C)=CC=C[C@H](C)[C@H](O)[C@@H](C)[C@@H](O)[C@@H](C)[C@H](OC(C)=O)[C@@H]1C	0	0	5.4	0	0	0	0
COc1ccc(/C=C(/NC(=O)c2ccccc2)C(=O)N/N=C/c2ccc3c(c2)OCO3)cc1OC	0	0	6.4	0	0	-	5.1
CC(=NNc1nc(-c2ccccn2)nc2ccccc12)c1ccc(F)cc1	-	-	-	-	-	0	-
N#Cc1c(-c2ccccc2)[nH]c(=S)[nH]c1=O	0	0	5.0	0	0	0	0
O=C(N/N=C/c1cnc(N2CCCCC2)s1)c1ccc(Cl)cc1	0	0	0	0	0	-	-
Cn1cc(-c2ccccc2C(=O)O)c(=O)c2cc(Cl)ccc21	0	0	4.9	0	0	0	0
CN(CC(=O)Nc1ccccc1C(=O)NC1CC1)Cc1cccs1	0	0	0	0	0	0	-
Cc1cccc(NC(=O)/C(C#N)=C\c2cc(C)n(-c3ccc(C(=O)O)cc3)c2C)c1	0	0	4.7	-	0	0	0
CCCSc1nc(N2CCOCC2)c2c(c1C#N)CCCC2	0	0	13	0	0	0	11
COc1ccc(N=Cc2ccc(N(CCC#N)CCC#N)cc2)cc1	0	0	4.9	0	0	-	4.9
N/C(=N\N=C\c1ccc(O)cc1)c1nonc1N	0	0	6.4	0	0	-	0
Nc1nnc(CC(=O)N/N=C/c2ccc(-c3cccc(C(=O)O)c3)o2)s1	0	0	5.2	0	0	-	4.9
O=C(N/N=C/c1ccc(O)c(O)c1)N/N=C/c1ccc(O)c(O)c1	0	0	5.7	0	0	-	0
COc1cc(C=NN=C(N)c2nonc2N)ccc1O	-	-	-	-	-	0	-
O=C(O)c1ccc(/C=N/Nc2ccc(C(F)(F)F)cn2)cc1	0	0	7.0	0	0	-	6.3
CC(Nc1cc(N2CCNCC2)ccc1[N+](=O)[O-])c1ccccc1 (configuration not stated)	0	0	0	0	0	0	-
CCOC(=O)c1ccc(NC(=NS(=O)(=O)c2ccccc2)c2ccccc2)cc1	-	-	-	-	-	0	-
SMILES	aDG glyco act	Glyco luc inh	MsrA inh	Vif imaging	MsrA act	UCH37 inh	MsrA inh confirm
Cc1cccc(NC(=S)NN=C2CC(C)(C)Oc3ccc(O)cc32)c1	-	-	-	-	-	0	-
Cc1ccccc1Nc1nc(N)nc(CN(C)c2ccccc2)n1	0	0	0	-	0	0	-
COc1ccc(C=NNc2nc3c([nH]2)c(=O)n(C)c(=O)n3C)cc1	0	0	5.5	0	0	0	0
CCCCOc1ccc(/C(O)=C2/C(=O)C(=O)N(CCN(C)C)C2c2ccc(O)c(OC)c2)cc1 (configuration not stated)	0	0	8.1	0	0	0	0
CC1(C)CC(=O)c2sc(NS(C)(=O)=O)nc2C1	0	0	6.6	-	0	0	0
CC(=NNC(=O)c1ccccn1)C12CC3CC(CC(C3)C1)C2	-	-	-	-	-	0	-
CCC1=[N+](C)CCn2c(C)ccc21	0	0	6.5	0	0	0	0
O=C(NN=Cc1ccc([N+](=O)[O-])o1)c1ccc2c(c1)OCO2	-	-	-	-	-	0	-
O=C1N/C(=N/N=Cc2ccc(F)cc2)SC1c1ccccc1 (configuration not stated)	-	-	-	-	-	0	-
O=C(Cc1ccc2cccnc2c1)c1ccc(O)cc1O	0	0	5.0	0	0	0	0
CCN(CC)CCOC(=O)c1ccc(NC(=O)/C=C/c2cccs2)cc1	0	0	5.5	0	0	0	0
COc1ccc(/C=N\N=C2/SC(CC(=O)O)C(=O)N2c2ccc(O)cc2)cc1OC (configuration not stated)	0	0	5.9	0	0	-	4.9
Nc1nc(-c2ccccn2)nc(N)c1Cc1ccccc1F	0	0	0	0	0	0	-
ON=Cc1ccccc1Oc1ccc(F)cc1	-	-	-	-	-	0	-
CC1(C)CC(=O)c2sc(NC(=O)CN3C(=O)CCC3=O)nc2C1	0	0	5.0	0	0	0	0
COc1ccc(/C=N/NC2=NS(=O)(=O)c3ccccc32)cc1OC	0	0	4.8	0	0	-	0
O=C(N/N=C/c1ccc(Br)o1)/C(=C/c1ccc([N+](=O)[O-])cc1)NC(=O)c1ccccc1	0	0	5.3	0	0	-	0
O=C(Cc1ccccc1)c1ccc(O)cc1O	0	0	0	0	0	-	-
O=C(NN=Cc1ccco1)/C(=C/c1cccc([N+](=O)[O-])c1)NC(=O)c1ccccc1	-	-	-	-	-	0	-
Cc1cc(C)nc(NC2=NCC(=O)N2c2ccc3c(c2)OCCO3)n1	0	0	8.6	0	0	0	6.1
Cc1ccc(/C=N/N=C2/NC(=O)CS2)o1	0	0	5.5	0	0	-	0
CCCN(CCC)Cc1c(C(=O)NN=Cc2ccco2)nnn1-c1nonc1N	-	-	-	-	-	0	-
O=c1c2cc(Cl)ccc2oc2nc3n(c(=O)c12)CCCS3	0	0	8.9	0	0	0	0
COC(=O)Cn1c2ccccc2c2nc3ccccc3nc21	0	0	6.7	0	0	0	5.3
CCN1C(=O)C(O)(CC(=O)/C=C/C=C/c2ccccc2)c2ccccc21 (configuration not stated)	0	0	5.8	-	0	0	0
SMILES	aDG glyco act	Glyco luc inh	MsrA inh	Vif imaging	MsrA act	UCH37 inh	MsrA inh confirm
CCOC(=O)N=Nc1c2ccccc2c2nc3no[nH]c3nc12	0	0	14	0	0	0	18
O=C(NN=CC1CC=CCC1)c1ccc(Br)o1 (configuration not stated)	-	-	-	-	-	0	-
N#CC(=NNc1ccc(Cl)c(Cl)c1)C(=O)C1CC1	-	-	-	-	-	0	-
Oc1ccc(/C=N/Nc2nccnc2Cl)c(O)c1	0	0	5.1	81	0	-	0
Cc1ccc(C=NNc2cn[nH]c(=O)c2Cl)cc1	-	-	-	-	-	0	-
N#C/C(=C\C=C\c1ccccc1)C(=O)N1CCCC1	0	0	4.8	0	0	0	4.8

High-throughput results from PubChem BioAssay.
